Calls of active or inactive are those of the source. No cut-off for these calls is given here.
How the values were obtained:
Cavia porcellus [1] = species on record: Cavia porcellus; assay: Decrease in atrial rate of the right atrium of guinea pig expressed as the negative chronotropy.; set-up: concentration or dose not given beside the values
K562 [2] = assay: percentage of the dead cells of K-562 cells was determined for the concentration of 1 uM of the compound.; assay type: ADME, cell-based; settings: human, k562, 1 µM
Outline: (§1)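 Doxorubicin-resistant K 562 cells were exposed to compound at 1 µM, and viability was scored by trypan blue exclusion. Dead cells above 20% counted as toxic.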

Cavia porcellus [3] = species on record: Cavia porcellus; assay: Potency expressed as IC50 for the vasorelaxant activity; 'i' means inactive.; assay type: functional
Cavia porcellus [4] = species on record: Cavia porcellus; assay: Decrease in developed tension of the left atrium of guinea pig expressed as the negative inotropy.; assay type: functional, Cardiac atrium; set-up: concentration or dose not given beside the values
Outline: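 Isolated guinea pig left atrium, electrically driven at 1 Hz. Read-out is the fall in developed tension at 5 × 10^-5 M, given as percent change from control (n = 5-6).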

Cavia porcellus [5] = species on record: Cavia porcellus; assay: Potency expressed as EC50 for the negative inotropic activity.; assay type: functional
K562 [6] = assay: The efficacy in reverting MDR was evaluated on erythroleukemia K-562 cell line.; assay type: functional, Homo sapiens
Outline: (§2)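 Doxorubicin-resistant and sensitive K 562 cells in exponential growth were used in pH 7.25 HEPES buffer at 37 °C in quartz cuvettes. Pirarubicin uptake was followed as the fall in fluorescence at 590 nm (ex 480 nm). Steady-state nuclear pirarubicin was measured across a range of inhibitor concentrations. α = (CnRi − CnRo)/(CnS − CnRo); αmax is the maximal α, and [i]0.5 is the concentration giving α = 0.5 (mean ± SEM).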

K562 [7] = assay: Potency that causes a half maximal increase in nuclear concentration of pirarubicin.; assay type: functional, Homo sapiens
Cavia porcellus [8] = species on record: Cavia porcellus; assay: Percent inhibition of calcium-induced contraction on K+ depolarized guinea pig aortic strip.; assay type: functional, Aorta; set-up: concentration or dose not given beside the values
Cavia porcellus [9] = species on record: Cavia porcellus; assay: Potency expressed as EC30 for the negative chronotropic activity; 'i' means Inactive; assay type: functional
Cavia porcellus [10] = species on record: Cavia porcellus; assay: Potency expressed as EC30 for the negative chronotropic activity.; assay type: functional
K562 [11] = assay: Percentage of the dead cells of K-562 cells was determined for the compound; assay type: ADME, cell-based; settings: human
Outline: as §1

K562 [12] = assay: The efficacy in reverting MDR was evaluated on human erythroleukemia K-562 cell line; assay type: functional
Outline: as §2

| SMILES | Dead cells (K562 [2]) [%] | IC50 (Cavia porcellus [3]) | EC50 (Cavia porcellus [5]) [nM] | Dead cells (K562 [11]) [%] | Activity (Cavia porcellus [1]) [%] | Activity (Cavia porcellus [4]) [%] | Alpha max (K562 [6]) | Potency (K562 [7]) [nM] | Activity (Cavia porcellus [8]) [%] | EC30 (Cavia porcellus [9]) | EC30 (Cavia porcellus [10]) [nM] | Alpha max (K562 [12]) |
| --- | --- | --- | --- | --- | --- | --- | --- | --- | --- | --- | --- | --- |
| COc1ccc(C(C#N)(CC#CCNCc2cc3ccccc3c3ccccc23)C(C)C)cc1OC.Cl (stereo not drawn) | 20 | Inactive | 1290 |  | 31 | 88 | 0.5 | 500 | 10 | inactive |  |  |
| C=CCNc1nc(NCC=C)nc(N2CCC(NCC#CCC(C#N)(c3ccc(OC)c(OC)c3)C(C)C)CC2)n1.Cl (stereo not drawn) | 0 | Inactive | 1890 |  | 81 | 67 | 0.9 | 200 | 16 |  | 800 |  |
| COc1ccc(C(C#N)(CC#CCNC(c2ccccc2)c2ccccc2)C(C)C)cc1OC.Cl (stereo not drawn) |  | Inactive | 1540 | 6 | 24 | 69 |  | 500 | 23 | inactive |  | 0.6 |
| Cl.N#CC(CCCNCC(c1ccccc1)c1ccccc1)(c1ccccc1)c1ccccc1 | 40 | Inactive | 2150 |  | 82 | 75 |  |  | 19 |  | 1160 |  |
| Cl.N#CC(CCCNCc1cc2ccccc2c2ccccc12)(c1ccccc1)c1ccccc1 | 100 | Inactive | 2110 |  | 38 | 61 |  |  | 3 | inactive |  |  |
| COc1ccc(C(C#N)(CCCNCc2c3ccccc3cc3ccccc23)C(C)C)cc1OC.Cl (stereo not drawn) | 3 | Inactive | 1110 |  | 65 | 55 | 0.7 | 50 | 29 |  | 860 |  |
| COc1ccc(C(C#N)(CCCNCc2cc3ccccc3c3ccccc23)C(C)C)cc1OC.Cl (stereo not drawn) | 100 | Inactive | 1130 |  | 43 | 65 |  |  | 19 | inactive |  |  |

Stronger by EC50 (Cavia porcellus [5]), values ahead:

| Dead cells (K562 [2]) [%] | IC50 (Cavia porcellus [3]) | EC50 (Cavia porcellus [5]) [nM] | Dead cells (K562 [11]) [%] | SMILES | Activity (Cavia porcellus [1]) [%] | Activity (Cavia porcellus [4]) [%] | Alpha max (K562 [6]) | Potency (K562 [7]) [nM] | Activity (Cavia porcellus [8]) [%] | EC30 (Cavia porcellus [9]) | EC30 (Cavia porcellus [10]) [nM] | Alpha max (K562 [12]) |
| --- | --- | --- | --- | --- | --- | --- | --- | --- | --- | --- | --- | --- |
| 0 |  | 610 |  | COc1ccc(CCN(C)CCCC(C#N)(c2ccc(OC)c(OC)c2)C(C)C)cc1OC (stereo not drawn) [VERAPAMIL] | 94 | 84 | 0.7 |  | 95 |  | 70 |  |
| 30 | Inactive | 630 |  | COc1ccc(C(C#N)(CC#CCN(C)Cc2c3ccccc3cc3ccccc23)C(C)C)cc1OC.Cl (stereo not drawn) | 39 | 65 |  |  | 46 | inactive |  |  |
| 2 | Inactive | 380 |  | Cl.N#CC(CCCNC(c1ccccc1)c1ccccc1)(c1ccccc1)c1ccccc1 | 28 | 94 | 0.5 | 2000 | 15 | inactive |  |  |
| 15 | Inactive | 1040 |  | COc1ccc(C(C#N)(CC#CCNCc2c3ccccc3cc3ccccc23)C(C)C)cc1OC.Cl (stereo not drawn) | 34 | 74 | 0.7 | 2000 | 12 | inactive |  |  |
|  | Inactive | 900 | 3 | CN(CCCC(C#N)(c1ccccc1)c1ccccc1)C1c2ccccc2-c2ccccc21.Cl | 9 | 55 |  | 3000 | 5 | inactive |  | 0.9 |
